Measurements: publication PMC3321094 (Nature, 2012)
Residue numbers refer to the chain shown, from its start. Numbers in names are those of the source. Where no end group is shown, it is not given here.

T1: Histone H4K20me3 peptide 14-25 (Homo sapiens, UniProt P62805)
T1 chain: GGAKRHRK(Me3)VLRD

T2: Histone H4K20me2 peptide 14-25 (Homo sapiens, UniProt P62805)
T2 chain: GGAKRHRK(Me2)VLRD

B1: ORC1 BAH domain (hORC1BAH) 1-185 (protein)
chain: MAHYPTRLKTRKTYSWVGRPLLDRKLHYQTYREMCVKTEGCSTEIHIQIGQFVLIEGDDDENPYVAKLLELFEDDSDPPPKKRARVQWFVRFCEVPACKRHLLGRKPGAQEIFWYDYPACDSNINAETIIGLVRVIPLAPKDVVPTNLKNEKTLFVKLSWNEKKFRPLSSELFAELNKPQESAAK
B2: ORC1 BAH domain (mORC1BAH) 9-170 (protein)
chain: KTRQTFSWVGRPLPNRKQFQQMYREICMKINDGSEIHIKVGQFVLIQGEDNKKPYVAKLIELFQNGAEVPPKKCARVQWFVRFLEIPVSKRHLLGRSPPAQEIFWYDCSDWDNKINVETIIGPVQVVALAPEEVIPVDQKSEETLFVKLSWNKKDFAPLPPE
B3: hORC1Y64A: H4K20me2-binding pocket mutant Y64A of human ORC1 (protein, UniProt Q13415 1-861, looked up, variant Y64A)
Origin recognition complex …: MAHYPTRLKTRKTYSWVGRPLLDRKLHYQTYREMCVKTEGCSTEIHIQIGQFVLIEGDDDENPAVAKLLELFEDDSDPPPKKRARVQWFVRFCEVPACKRHLLGRKPGAQEIFWYDYPACDSNINAETIIGLVRVIPLAPKDVVPTNLKNEKTLFVKLSWNEKKFRPLSSELFAELNKPQESAAKCQKPVRAKSKSAESPSWTPAEHVAKRIESRHSASKSRQTPTHPLTPRARKRLELGNLGNPQMSQQTSCASLDSPGRIKRKVAFSEITSPSKRSQPDKLQTLSPALKAPEKTRETGLSYTEDDKKASPEHRIILRTRIAASKTIDIREERTLTPISGGQRSSVVPSVILKPENIKKRDAKEAKAQNEATSTPHRIRRKSSVLTMNRIRQQLRFLGNSKSDQEEKEILPAAEISDSSSDEEEASTPPLPRRAPRTVSRNLRSSLKSSLHTLTKVPKKSLKPRTPRCAAPQIRSRSLAAQEPASVLEEARLRLHVSAVPESLPCREQEFQDIYNFVESKLLDHTGGCMYISGVPGTGKTATVHEVIRCLQQAAQANDVPPFQYIEVNGMKLTEPHQVYVQILQKLTGQKATANHAAELLAKQFCTRGSPQETTVLLVDELDLLWTHKQDIMYNLFDWPTHKEARLVVLAIANTMDLPERIMMNRVSSRLGLTRMCFQPYTYSQLQQILRSRLKHLKAFEDDAIQLVARKVAALSGDARRCLDICRRATEICEFSQQKPDSPGLVTIAHSMEAVDEMFSSSYITAIKNSSVLEQSFLRAILAEFRRSGLEEATFQQIYSQHVALCRMEGLPYPTMSETMAVCSHLGSCRLLLVEPSRNDLLLRVRLNVSQDDVLYALKDE
B4: hORC1W88A: H4K20me2-binding pocket mutant W88A of human ORC1 (protein, UniProt Q13415 1-861, looked up, variant W88A)
Origin recognition complex …: B3 Origin recognition complex … with A64Y, W88A

Columns and labels:
[1] = target: T1, Histone H4K20me3 peptide 14-25; experiment: ITC
[2] = target: T2, Histone H4K20me2 peptide 14-25; experiment: ITC
[3] = system: ORC components (ORC2, ORC3 and ORC5); experiment: Affinity purification of FLAG-ORC1 complexes from U2OS cells; type: cell-based, human; conditions: vs wild-type ORC1, Western blot
[4] = system: ORC components (ORC2, ORC3 and ORC5); experiment: Affinity purification of FLAG-ORC1 complexes from HT1080 cells; type: cell-based, human; conditions: vs wild-type ORC1, Western blot
chromatin = experiment: Small-scale biochemical fractionation: ORC chromatin association; type: cell-based, human; conditions: cells stably expressing ORC1 protein, in comparison to hORC1; Western blot
WI38 cells = experiment: Cell-cycle profile of WI38 cells by flow cytometry; type: cell-based, human; conditions: WI38 primary fibroblast, relative to wild-type hORC1
In short: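 WI38 cells transiently expressing GFP plus wild-type ORC1 or an H4K20me2-binding-pocket point mutant (Y64A or W88A). Cell-cycle profile determined by flow cytometry, gating on GFP-positive cells so that only transfected cells are scored. Percentage of cells in each cell-cycle phase and the S/G1 ratio are calculated per transfection. Two experiments, s.d. reported.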

Row | Molecule | Kd [1] | Kd [2] | efficiency of affinity purification of ORC2, ORC3 and ORC5 [3] | efficiency of affinity purification of ORC2, ORC3 and ORC5 [4] | ORC1 enrichment at chromatin (chromatin) | S phase population (WI38 cells) | S/G1 ratio (in words) (WI38 cells)
1 | B1 | 40 µM |  |  |  |  |  | 
2 | B2 |  | 9.6 µM |  |  |  |  | 
3 | B3 |  |  | equal to that observed with the wild-type protein | equal to that observed with the wild-type protein | considerably reduced | decreased S phase population | lower S/G1 ratio
4 | B4 |  |  | equal to that observed with the wild-type protein | equal to that observed with the wild-type protein | considerably reduced | decreased S phase population | lower S/G1 ratio
